Here are results for 17 molecules from ChEMBL document CHEMBL2010663, “Iodine-catalyzed condensation of isatin with indoles: a facile synthesis of di(indolyl)indolin-2-ones and evaluation of their cytotoxicity” (Bioorg Med Chem Lett, 2012).

Test [1] relates to MDA-MB-231. The experiment in a line: Cytotoxicity against human MDA-MB-231 cells after 48 hrs by MTT assay. The format is functional, cell-based. Conditions: MDA-MB-231, 48 h. The procedure, abridged:
(§1)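 Cells seeded at 10,000 cells/100 μl in medium with 10% serum and left 24 h in a humid 5% CO2 chamber to adhere. Compounds were then added at a range of concentrations for 48 h. MTT (5 mg/mL stock in PBS, 10 μl per well) was added for 2 h.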

The test system of test [2] is SK-N-SH. Kind of test: Cytotoxicity against human SK-N-SH cells after 48 hrs by MTT assay. The format is functional, cell-based. In a few lines:
as §1

Test [3] concerns A549. The experiment in a line: Cytotoxicity against human A549 cells after 48 hrs by MTT assay. The format is functional, cell-based. The settings on record: A549, 48 h. The procedure, abridged:
as §1

Test [4] concerns MRC5. The experiment in a line: Cytotoxicity against human MRC5 cells after 48 hrs by MTT assay. The format is cell-based. The settings on record: MRC5, 48 h. In a few lines:
as §1

Where only a bound is given, the exact number is not on record here.

`c1ccc2[nH]ccc2c1` [INDOLE]: the IC50 in test [1] is greater than 100 µM; in test [2], 1.78 µM; in test [3], greater than 100 µM; in test [4], 15.6 µM.
For `O=C1Nc2ccccc2C1(c1c[nH]c2ccc([N+](=O)[O-])cc12)c1c[nH]c2ccc([N+](=O)[O-])cc12`, the 50% inhibitory concentration (IC50) is 9.98 µM in test [1], 0.99 µM in test [2], 7.9 µM in test [3] and greater than 100 µM in test [4].
On to `O=C1Nc2ccc(Cl)cc2C1(c1c(-c2ccccc2)[nH]c2ccccc12)c1c(-c2ccccc2)[nH]c2ccccc12`, for which the IC50 in test [1], in test [2], in test [3] and in test [4] was greater than 100 µM in each case.
With `COC(=O)c1ccc2[nH]cc(C3(c4c[nH]c5ccc(C(=O)OC)cc45)C(=O)Nc4ccccc43)c2c1`, the IC50 in test [1] is greater than 100 µM; in test [2], 0.98 µM; in test [3], 0.75 µM; in test [4] it was greater than 100 µM.
Consider `Cc1[nH]c2ccc([N+](=O)[O-])cc2c1C1(c2c(C)[nH]c3ccc([N+](=O)[O-])cc23)C(=O)Nc2ccccc21`, for which the IC50 was 99.4 µM in test [1], 0.94 µM in test [2], 0.89 µM in test [3] and greater than 100 µM in test [4].
The corresponding values for `COC(=O)c1ccc2[nH]cc(C3(c4c[nH]c5ccc(C(=O)OC)cc45)C(=O)Nc4ccc(Cl)cc43)c2c1` are 10 µM, 9.9 µM, 71.5 µM and greater than 100 µM.
Consider `Cc1[nH]c2ccc([N+](=O)[O-])cc2c1C1(c2c(C)[nH]c3ccc([N+](=O)[O-])cc23)C(=O)Nc2ccc(Cl)cc21`, for which the IC50 in test [1] is 10.1 µM; in test [2] it was 1.23 µM; in test [3] it was 69.4 µM; in test [4], greater than 100 µM.
The corresponding values for `Cc1[nH]c2ccccc2c1C1(c2c(C)[nH]c3ccccc23)C(=O)Nc2ccccc21` are greater than 100 µM, 0.98 µM, 0.92 µM and greater than 100 µM.
As to `O=C1Nc2ccccc2C1(c1c[nH]c2ccccc12)c1c[nH]c2ccccc12`, the IC50 in test [1] is greater than 100 µM; in test [2], 0.9 µM; in test [3], 1.23 µM; in test [4], greater than 100 µM.
Regarding `N#Cc1ccc2[nH]cc(C3(c4c[nH]c5ccc(C#N)cc45)C(=O)Nc4ccccc43)c2c1`, the IC50 in test [1] is 99.1 µM; in test [2], 0.94 µM; in test [3], 0.97 µM; in test [4] it was greater than 100 µM.
For the molecule `O=C1Nc2ccccc2C1(c1c[nH]c2ccc(Br)cc12)c1c[nH]c2ccc(Br)cc12`, the IC50 was 9.95 µM in test [1], 0.93 µM in test [2], 0.96 µM in test [3] and greater than 100 µM in test [4].
The corresponding values for `O=C1Nc2ccccc2C1(c1c[nH]c2ccc(Cl)cc12)c1c[nH]c2ccc(Cl)cc12` are 10 µM, 1.31 µM, greater than 100 µM and greater than 100 µM.
In the same order, the values of `Cn1cc(C2(c3cn(C)c4ccccc34)C(=O)Nc3ccccc32)c2ccccc21` are greater than 100 µM, 1.32 µM, greater than 100 µM and greater than 100 µM.
The corresponding values for `COc1cccc2c1C(=O)c1c(O)c3c(c(O)c1C2=O)C[C@@](O)(C(=O)CO)C[C@@H]3O[C@H]1C[C@H](N)[C@H](O)[C@H](C)O1` [DOXORUBICIN] are 8.14 µM, 0.97 µM, 15.1 µM and 14.8 µM.
In the case of `O=C1Nc2ccccc2C1(c1c(-c2ccccc2)[nH]c2ccccc12)c1c(-c2ccccc2)[nH]c2ccccc12`, the IC50 in test [1] is greater than 100 µM; in test [2], 9.6 µM; in test [3], 8.91 µM; in test [4], greater than 100 µM.
As to `O=C1Nc2ccc(Cl)cc2C1(c1c[nH]c2ccc(Br)cc12)c1c[nH]c2ccc(Br)cc12`, the IC50 is greater than 100 µM in test [1], 1.04 µM in test [2], greater than 100 µM in test [3] and greater than 100 µM in test [4].
Consider `O=C1Nc2ccccc2C1=O` [ISATIN], for which the IC50 was greater than 100 µM in test [1], 9.84 µM in test [2], 13.5 µM in test [3] and greater than 100 µM in test [4].
